According to ChEMBL document CHEMBL3526032, “Ablation of both organic cation transporter (OCT)1 and OCT2 alters metformin pharmacokinetics but has no effect on tissue drug exposure and pharmacodynamics” (Drug Metab Dispos, 2012):
Active and inactive are the calls of the source. The calls are words filed in the database; no cut-off is given here.

Key:
[1] = test system: OCT2 over OCT1; assay: Selectivity for OCT2 (unknown origin) over OCT1 (unknown origin); type: ADME; conditions: human
[2] = test system: Mus musculus; assay: Antidiabetic activity in wild type FVB mouse assessed as half-maximal efficacious AUC at 300 mg/kg, po by oral glucose tolerance test relative to control; type: functional, organism-based; parameters: dose 300 mg/kg
[3] = test system: Mus musculus; assay: Antidiabetic activity in wild type FVB mouse assessed as blood glucose AUC level at 300 mg/kg, po by oral glucose tolerance test relative to control; type: functional
Method in brief: (§1)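 Male FVB mice, wild type or Oct1/2-knockout, fasted 16 h. Day 1: oral vehicle (1% hydroxyethyl cellulose/0.25% polysorbate-80/0.05% antifoam) given at -30 min. Day 8: oral metformin 10-300 mg/kg instead. At 0 min, oral glucose 2.5 g/kg.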

[4] = test system: Mus musculus; assay: Antidiabetic activity in Oct1/Oct2-knockout FVB mouse assessed as plasma insulin level at 300 mg/kg, po by oral glucose tolerance test; type: functional, organism-based; parameters: dose 300 mg/kg
Method in brief: (§2)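 Plasma insulin measured by immunoassay at 0, 30, 60, 90 and 120 min during an oral glucose tolerance test (2.5 g/kg) in 16-h fasted male FVB wild-type or Oct1/2-knockout mice. Oral vehicle or metformin (10-300 mg/kg) given 30 min before glucose.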

[5] = test system: Mus musculus; assay: Antidiabetic activity in Oct1/Oct2-knockout FVB mouse assessed as blood glucose AUC level at 300 mg/kg, po by oral glucose tolerance test relative to control; type: functional; method in brief: as §1
[6] = test system: Mus musculus; assay: Antidiabetic activity in wild type FVB mouse assessed as reduction in blood glucose level at 10 mg/kg, po by oral glucose tolerance test; type: functional, organism-based; parameters: dose 10 mg/kg; method in brief: as §1
[7] = test system: Mus musculus; assay: Antidiabetic activity in Oct1/Oct2-knockout FVB mouse assessed as reduction in blood glucose level at 300 mg/kg, po by oral glucose tolerance test relative to control; type: functional, organism-based; parameters: dose 300 mg/kg; method in brief: as §1
[8] = test system: Mus musculus; assay: Antidiabetic activity in po dosed Oct1/Oct2-knockout FVB mouse assessed as reduction in blood glucose level by oral glucose tolerance test relative to control; type: functional; method in brief: as §1
[9] = test system: Mus musculus; assay: Antidiabetic activity in Oct1/Oct2-knockout FVB mouse assessed as half-maximal efficacious AUC at 300 mg/kg, po by oral glucose tolerance test relative to control; type: functional, organism-based; parameters: dose 300 mg/kg
[10] = test system: Mus musculus; assay: Antidiabetic activity in wild type FVB mouse assessed as reduction in blood glucose level at 300 mg/kg, po by oral glucose tolerance test relative to control; type: functional, organism-based; parameters: dose 300 mg/kg; method in brief: as §1
[11] = test system: Mus musculus; assay: Antidiabetic activity in po dosed wild type FVB mouse assessed as reduction in blood glucose level by oral glucose tolerance test relative to control; type: functional; method in brief: as §1
[12] = test system: Mus musculus; assay: Antidiabetic activity in Oct1/Oct2-knockout FVB mouse assessed as reduction in blood glucose level at 10 mg/kg, po by oral glucose tolerance test; type: functional, organism-based; parameters: dose 10 mg/kg; method in brief: as §1
[13] = test system: Mus musculus; assay: Antidiabetic activity in wild type FVB mouse assessed as plasma insulin level at 300 mg/kg, po by oral glucose tolerance test; type: functional, organism-based; parameters: dose 300 mg/kg; method in brief: as §2
[14] = in vivo; conditions: FVB, mouse, plasma, iv, 10 mg/kg
[15] = in vivo; conditions: FVB, mouse, iv, 10 mg/kg
[16] = Drug excretion in wild type FVB mouse urine at 10 mg/kg, iv after 2 hrs
[17] = Clearance in wild type FVB mouse at 10 mg/kg, iv; conditions: in vivo
[18] = Drug recovery in wild type FVB mouse urine assessed as corrected compound recovery by measuring nominal to observerd glomerular filtration rate ratio at 10 mg/kg, iv
[19] = Volume of distribution at steady state in Oct1/Oct2-knockout FVB mouse at 10 mg/kg, iv; conditions: in vivo
[20] = Drug excretion in Oct1/Oct2-knockout FVB mouse urine at 10 mg/kg, iv after 2 hrs
[21] = in vivo; conditions: FVB, mouse, plasma, iv, 10 mg/kg; remark: listed apart in the source
[22] = Initial plasma concentration in wild type FVB mouse at 10 mg/kg, iv
[23] = Drug recovery in Oct1/Oct2-knockout FVB mouse urine assessed as corrected compound recovery by measuring nominal to observerd glomerular filtration rate ratio at 10 mg/kg, iv
[24] = Initial plasma concentration in Oct1/Oct2-knockout FVB mouse at 10 mg/kg, iv
[25] = in vivo; conditions: FVB, mouse, plasma, iv, 10 mg/kg; remark: listed apart in the source
[26] = Clearance in Oct1/Oct2-knockout FVB mouse at 10 mg/kg, iv; conditions: in vivo
[27] = in vivo; conditions: FVB, mouse, plasma, iv, 10 mg/kg; remark: listed apart in the source
[28] = in vivo; conditions: FVB, mouse, iv, 10 mg/kg; remark: listed apart in the source
[29] = Volume of distribution at steady state in wild type FVB mouse at 10 mg/kg, iv; conditions: in vivo

NC12CC3CC(CC(C3)C1)C2 [AMANTADINE]
selectivity ratio [1]: 20

CC(N)Cc1ccccc1 (stereo not given) [AMPHETAMINE]
selectivity ratio [1]: 20

CN(C)C(=N)NC(=N)N.Cl [METFORMIN HYDROCHLORIDE]
AUC [2]: 26000 ng·h/mL
Activity [3]: 39%
Activity [4]: Active
Activity [5]: 42%
Activity [6]: inactive
Activity [7]: Active
ED50 [8]: 151 mg/kg
AUC [9]: 70000 ng·h/mL
Activity [10]: Active
ED50 [11]: 110 mg/kg
Activity [12]: inactive
Activity [13]: Active

CC[N+](CC)(CC)CC [TETRYLAMMONIUM]
AUC(0-inf) [14]: 2840 ng·h/mL
half-life [15]: 18.6 min
dose excreted at 2 h [16]: 35%
clearance [17]: 58.7 mL/min/kg
dose excreted [18]: 95%
Vd [19]: 0.318 L/kg
dose excreted at 2 h [20]: 30%
AUC(0-inf) [21]: 9840 ng·h/mL
C0 [22]: 22700 ng/mL
dose excreted [23]: 62%
C0 [24]: 67.4 µg/mL
AUC(0-t) [25]: 9100 ng·h/mL
clearance [26]: 16.9 mL/min/kg
AUC(0-t) [27]: 2410 ng·h/mL
half-life [28]: 12 min
Vd [29]: 1.52 L/kg
